# Screens from PubChem BioAssay.
# rRNA inh HTS = reduced GFP signal of wild-type E. coli, primary screen, bacterial rRNA inhibitor project, GFP/RFP fluorescence, OD600, single point; E. coli WT GFP vs humanized-ribosome RFP mutants, 24 h; hits give low values; DMSO median 0, no signal -100; GFP signal change (wild-type ribosome), % (test concentration not listed); 350,000 tested, 1.6% active; AID 720706, 2013;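 active = significant combined selectivity score with lowered wild-type GFP, culture density cut under 30%, mutant RFP and density less affected; inactive = any of these conditions unmet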
# FN deposition inh = inhibitors of fibronectin matrix deposition, primary screen, AH1F cells, Alexa488-fibronectin fluorescence, plate reader. inhibition, % at 12.6 µM. AH1F fibroblasts, overnight. 350,000 tested, 0.086% active. AID 743247, 2014;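 active = mean inhibition across replicates of 30% or more, regardless of how many single replicates reach that level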;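 note: positive control wells lacked labelled fibronectin entirely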
#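 Material: AH1F fibroblast monolayer depositing Alexa488-labelled fibronectin into matrix / Amount: 10000 AH1F cells per well / Signal: fluorescence 485/525 nm / Medium: DMEM, 2% serum / Compound: single dose, pinned / Incubation: 1 h cell adhesion before compound, then overnight fibronectin incubation / Reagent: Alexa488-FN, 24 nM final / Read-out: inhibition of fibronectin deposition signal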
# SIRT5 block = SIRT5 desuccinylase inhibitors, primary screen, biochemical, fluorescence imaging, single point, set 5; 330,000 tested, 1.1% active; AID 652115, 2013; Purified SirT5, succinyl-peptide AMC, trypsin-coupled fluorescence; NAD-dependent protein deacylase sirtuin-5, mitochondrial (Homo sapiens), Q9NXA8; inhibition, % at 15 µM; in the data active = inhibition above about 15%
# Target sequence (Q9NXA8 whole entry, looked up): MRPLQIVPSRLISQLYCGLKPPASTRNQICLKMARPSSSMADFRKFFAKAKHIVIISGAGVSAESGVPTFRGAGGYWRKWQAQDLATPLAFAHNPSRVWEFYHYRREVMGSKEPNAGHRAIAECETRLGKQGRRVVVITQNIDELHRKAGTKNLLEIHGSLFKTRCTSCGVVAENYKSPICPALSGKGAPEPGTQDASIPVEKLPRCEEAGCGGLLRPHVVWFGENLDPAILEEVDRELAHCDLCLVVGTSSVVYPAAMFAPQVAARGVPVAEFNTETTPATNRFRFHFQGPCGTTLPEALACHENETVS
# E-selectin induc = E-selectin induction in HUVECs, primary screen, imaging, HUVEC, immunofluorescence imaging, single point; AID 686992, 2013; activation, % at 7.58 µM; 260,000 tested, 0.37% active; normalized: neutral wells 0, TNF-alpha wells 100;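 active = mean E-selectin-positive cell signal at least 10% of the positive control, reached in at least 60% of replicates, without over 20% cell loss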
#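 material = human umbilical vein endothelial cells (HUVEC), E-selectin induction | quantity = 3,000 cells/well | medium = EGM-2 growth medium on 0.1% gelatin-coated wells | technique = immunofluorescence imaging | read-out basis = % PE-positive cells | control set = TNF-alpha positive control, DMSO neutral control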
# FGF22 binding = binders of human FGF22 protein, primary screen, FGF22 synaptogenesis inhibitor project, biophysical, thermal shift, single point | Fibroblast growth factor 22 (Homo sapiens), Q9HCT0 | recombinant FGF22 thermal shift, SYPRO orange fluorescence; percent of sucrose octasulfate shift, DMSO zero | activity (Tm shift, normalised), % at 9.99 µM | 340,000 tested, 1.5% active | AID 651658, 2012;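 active = mean Tm shift, scaled 0 neutral to 100 positive control, at about 1.3% or above, every replicate too, limit read from the data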
# Target sequence (Q9HCT0 whole entry, looked up): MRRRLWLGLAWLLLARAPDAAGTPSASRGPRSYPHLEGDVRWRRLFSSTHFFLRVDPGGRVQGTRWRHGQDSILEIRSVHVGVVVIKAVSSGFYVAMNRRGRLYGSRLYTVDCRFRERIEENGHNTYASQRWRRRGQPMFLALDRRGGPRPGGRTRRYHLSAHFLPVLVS
# Statin myotox sup = suppressors of statin myotoxicity in C2C12 myotubes, primary screen, cell-based, single point, plate reader. C2C12 myotubes + simvastatin, ATP luminescence, 48 h; scaled: DMSO 0, geranylgeraniol control 100. 330,000 tested, 0.78% active. rescue of ATP level, % at 7.49 µM. AID 602340, 2012;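 active = mean ATP rescue above about 67%, or every replicate alone reaching that limit, limit read from the data, passing the limit was not always enough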;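 note: myotubes were challenged with 10 µM simvastatin during compound exposure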
# * hit, by the source's call; nt = no result given; ! = not confirmed by another sample. Compounds with a hit are over-represented: about 4% of the library has one in this group of screens.
SMILES,rRNA inh HTS,FN deposition inh,SIRT5 block,E-selectin induc,FGF22 binding,Statin myotox sup
Cc1noc(C)c1NC(=O)N(C)C[C@H]1Oc2c(NC(=O)Nc3ccc4c(c3)OCO4)cccc2C(=O)N([C@H](C)CO)C[C@@H]1C,2,-6,1,0,0,83*!
CCOc1cc(/C=C2\SC(=S)N(C(C(=O)O)c3ccccc3)C2=O)ccc1O (centres undefined),-52,7,11,9,nt,-13
Oc1ccc(/C=N/Nc2ncc(Cl)cc2Cl)cc1,11,2,0,0,0,3
COc1ccc(-n2nnc3c(=O)n(CC(=O)N4CCCCC4)cnc32)cc1,1,0,15*,nt,0,10
C=CCN(C(=O)c1csnn1)C(C(=O)NC1CCCCC1)c1ccccc1 (centres undefined),-1,11,-2,31*,0,7
Cc1ccc(S(=O)(=O)c2ccccc2)cc1S(=O)(=O)N1CCOCC1,nt,5,nt,nt,nt,6
COc1ccc(S(=O)(=O)Nc2ccc3c(c2)C(=O)N([C@H](C)CO)C[C@H](C)[C@@H](CN(C)C(=O)Nc2ccc4c(c2)OCO4)OCCCC[C@H](C)O3)cc1,-5,1,13,0,-1,nt
CC(=O)Nc1nc2n(n1)C(c1ccccc1)C=C(c1ccccc1)N2 (centres undefined),nt,nt,nt,nt,nt,-4
C[C@H](NC(=O)C[C@@H]1C=C[C@@H](NC(=O)Cc2ccccn2)[C@@H](CO)O1)c1ccccc1,1,7,1,0,0,4
CCOCCn1c(COc2ccccc2)nc2ccccc21,nt,nt,nt,nt,nt,122*
COc1ccc(CN(C)C[C@H]2OCCCC[C@H](C)Oc3ccc(NS(=O)(=O)c4ccc(C)cc4)cc3C(=O)N([C@@H](C)CO)C[C@@H]2C)cc1,1,nt,2,1,nt,nt
COC(=O)[C@H]1[C@H](CO)[C@H]2Cn3c(ccc(C4=CCCC4)c3=O)[C@H]2N1C(=O)C1CCCC1,3,-7,-1,0,0,15
C[C@@H]1CN([C@H](C)CO)C(=O)c2cccc(NC(=O)c3ccc(-c4nccs4)cc3)c2O[C@@H]1CN(C)Cc1ccc(C(F)(F)F)cc1,-2,nt,17*,-2,0,41
O=C(Nc1ccc(F)cc1)c1ccc(CSc2ccc(Cl)cc2)o1,-32*,-1,-1,nt,0,nt
O=C(OCc1cc([N+](=O)[O-])cc2c1OCOC2)c1ccccn1,7,-7,1,4,43*,nt
S=C(NCc1ccco1)N1CCN(C(c2ccccc2)c2ccccc2)CC1,-3,nt,-5,nt,0,86*
O=C(C[C@@H]1C[C@H]2c3cc(NC(=O)C4CCC4)ccc3O[C@H]2[C@@H](CO)O1)NCc1ccccc1,-2,0,0,0,0,3
CCOC(=O)C1(Cc2cccc(OC)c2)CCN(CC(O)CO)CC1 (centres undefined),11,6,7,5,0,nt
O=C(N/N=C/c1ccccc1C(F)(F)F)c1ccc(O)cc1,-29*,nt,1,nt,0,nt
Cc1ccc(Cn2nnc3c(=O)n(CC(=O)N4CCN(c5ccccc5)CC4)cnc32)cc1,-25*,nt,-2,nt,0,36
CC(=O)Nc1cccc2c1O[C@@H](CN(C)C(=O)NC(C)C)[C@@H](C)CN(C)C2=O,2,-5,nt,nt,nt,nt
O=C(Nc1cccc(F)c1)N1CC(=O)N2[C@H](C1)[C@@H](c1ccc(-c3cccc(F)c3)cc1)[C@@H]2CO,-31,-10,16*,0,nt,nt
O=C(Cn1c(NCCO)nc2ccccc21)NCC1CCCO1 (centres undefined),10,0,-4,nt,43*,-5
Cc1nc([N+](=O)[O-])c(C(=O)OCc2cccc(Br)c2)n1C,-18*,-5,-1,0,42,-4
C[C@@H]1CCCCO[C@@H](CN(C)S(C)(=O)=O)[C@@H](C)CN([C@H](C)CO)C(=O)c2cc(NC(=O)Nc3cccc4ccccc34)ccc2O1,1,nt,-3,0,0,nt
CC(C)N(Cc1ccccc1)C(=S)Nc1ccc(F)cc1,0,7,-2,1,43*,nt
Cc1ccc2c(c1)Sc1c(ccc3ccccc13)N2,-27*,-14,0,nt,0,3
